This is an account of results in ChEMBL document CHEMBL1667823, “Design and synthesis of 4-arylpiperidinyl amide and N-arylpiperdin-3-yl-cyclopropane carboxamide derivatives as novel melatonin receptor ligands” (Bioorg Med Chem Lett, 2011).

SMILES strings stand for the structures.

The nature of data set [1]: Displacement of [3H]melatonin from rat MT2 receptor expressed in CHO-Galpha16 cells. The format is cell-based. The procedure, abridged: (§1)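 Rat MT1 or MT2 membranes from CHO-Galpha16 cells incubated with [3H]-melatonin (0.5 nM final, 80 Ci/mmol) in 50 mM Tris/HCl pH 7.4, 5 mM MgCl2. Nonspecific binding defined with excess melatonin. Stopped by rapid GF/B filtration with five ice-cold washes. Ki from IC50 via Cheng–Prusoff.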

Data set [2] is described as follows: Ratio of drug level in rat brain to plasma at 10 mg/kg, ip after 1 hr. The format is ADME, organism-based. Also noted: dose 10 mg/kg, route intraperitoneal. The procedure, abridged: (§2)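 Rats dosed 10 mg/kg IP, with brain and plasma concentrations taken at 1 h. Vehicle varied: 20% HP-bCD, 15% Solutol, or 10% DMSO with 2.5% PEG400 in 15% Solutol. B/P is the brain-to-plasma concentration ratio.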

Data set [3] is filed under the species Rattus norvegicus. Nature of the data set: Intrinsic activity at rat MT2 receptor expressed in CHO-Galpha16 cells assessed as Ca2+ mobilization after 20 mins by FLIPR assay relative to agomelatine. The format is cell-based. The procedure, abridged:
(§3)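 CHO-Galpha16 cells expressing rat MT1 or MT2, plated 24 h ahead, loaded with Fluo4-AM (1.5 final) plus pluronic acid in HBSS/20 mM HEPES/0.1% BSA pH 7.4 with 2.5 mM probenecid, 1 h at 37 °C, then washed. Ca2+ read by FLIPR. Agonist mode: 15 s baseline, compound added, 3 min read. Antagonist mode: compound preincubated 20 min at room temperature, then melatonin at EC80, 3 min read.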

Data set [4] concerns Liver microsomes. The data set can be described thus: Intrinsic clearance in rat liver microsome at 1 uM by LC/MS analysis. Format: ADME. Summed up: (§4)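 Compound at 1 µM incubated with liver microsomes (0.5 mg/mL protein) and an NADPH-regenerating system, sampled at 0, 5, 15, 30 and 60 min. Quenched, centrifuged supernatants analysed by LC/MS for remaining parent to estimate T1/2.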
(In general: Microsomes from liver hold many membrane-bound enzymes, among them those of drug oxidation.)

The species entered for data set [5] is Rattus norvegicus. The data set can be described thus: (§5) Ratio of Ki for rat MT1 to Ki for rat MT2. The procedure, abridged: as §1
Data set [6] can be described thus: Binding affinity to rat MT1 receptor expressed in CHO-Galpha16 cells assessed as Ca2+ mobilization after 20 mins by FLIPR assay. The format is cell-based. Summed up: as §3
Background: Calcium flux is commonly read through the fluorescence of an indicator in the cells.

For data set [7], the system named is CHO-Galpha16. The data set can be described thus: Intrinsic activity at rat MT1 receptor expressed in CHO-Galpha16 cells assessed as Ca2+ mobilization after 20 mins by FLIPR assay relative to ramelteon. Format: cell-based. Summed up: as §3
Data set [8] in a line: Drug level in rat plasma at 10 mg/kg, ip after 1 hr. The following applies: read-out: Drug uptake. Format: ADME, organism-based. Details: dose 10 mg/kg, route intraperitoneal. Summed up: as §2
Data set [9] is described as follows: Drug level in rat brain at 10 mg/kg, ip after 1 hr. The format is ADME, organism-based. Details: dose 10 mg/kg, route intraperitoneal. Particulars: read-out: Drug uptake. Summed up:
as §2

In data set [10] the test system is Liver microsomes. Nature of the data set: Intrinsic clearance in human liver microsome at 1 uM by LC/MS analysis. Format: ADME. The procedure, abridged: as §4
Data set [11] is described as follows: Binding affinity to rat MT2 receptor expressed in CHO-Galpha16 cells assessed as Ca2+ mobilization after 20 mins by FLIPR assay. Format: cell-based. Summed up:
as §3

A short description of data set [12]: Displacement of [3H]melatonin from rat MT1 receptor expressed in CHO-Galpha16 cells. The format is cell-based. Summed up:
as §1
(In general: Displacement assays read how much labelled ligand stays bound in the presence of the test substance.)

The test system of data set [13] is CHO-Galpha16. The data set can be described thus: Inhibition of rat MT2 receptor expressed in CHO-Galpha16 cells relative to control. The format is cell-based. Particulars: dose or concentration not given here. The procedure, abridged: as §3
Data set [14] relates to CHO-Galpha16. The data set can be described thus: Inhibition of rat MT1 receptor expressed in CHO-Galpha16 cells relative to control. Format: cell-based. Also noted: concentration or dose not given beside the values. The following applies: dose or concentration not given here. The procedure, abridged:
as §3

The nature of data set [15]: as §5. The procedure, abridged:
as §1

Data set [16] is described as follows: Agonist activity at human MT1 receptor. The format is functional.
Data set [17] in a line: Agonist activity at human MT2 receptor. Format: functional.

Turning to `COc1cccc(C2CCN(C(=O)C3CC3)CC2)c1`, the Ki in [1] was 10 nM; in data set [12], 40 nM. The Kp at 1 h in data set [2] was 1.4. The Intrinsic activity in the data set filed under Rattus norvegicus [3] was determined as 74%; with CHO-Galpha16 [7], 41%. Besides, the clearance in the data set with Liver microsomes [4] came out at 91 µL/min/mg; in the data set with Liver microsomes [10], 29 µL/min/mg. In addition, the Ratio Ki in the data set listed under Rattus norvegicus [5] was 4. Besides, the EC50 in data set [6] is 65 nM; in data set [11], 9.5 nM. The concentration at 1 h in data set [8] worked out at 390 nM; in [9], 540 nM.

On to `COc1cc(N2CCC[C@@H](NC(=O)C3CC3)C2)ccc1Cl`, for which the IC50 in [1] was found to be 24 nM; in data set [12], 440 nM. Also, the results for the Ki in data set [1] and in data set [12] were 31 nM and 130 nM, respectively. Further, the Intrinsic activity in the data set filed under Rattus norvegicus [3] amounted to 23%; with CHO-Galpha16 [7], 19%. The inhibition turned out to be 98% in the data set on CHO-Galpha16 [13] and 94% in the data set with CHO-Galpha16 [14]. Besides, in the data set listed under Rattus norvegicus [5], the Ratio Ki came to 4. The EC50 in [6] and in data set [11] was more than 10000 nM in each case.

For `COc1cccc(N2CCC[C@@H](NC(=O)C3CC3)C2)c1`, in data set [1], the 50% inhibitory concentration (IC50) was determined as 10 nM. The Ki in [1] was 95 nM; in [12] it was 1000 nM. Further, the Intrinsic activity in the data set filed under Rattus norvegicus [3] is 23%; in the data set with CHO-Galpha16 [7], 30%. In the data set with CHO-Galpha16 [13], this compound registered an inhibition of 97%. In addition, the half-maximal effective concentration (EC50) in data set [6] came to 3500 nM; in data set [11], 93 nM.

For `COc1cccc(N2CCC[C@H](NC(=O)C3CC3)C2)c1`, the figures for the Ki in [1] and in data set [12] were 2.7 nM and 9.9 nM, respectively. The Kp at 1 h in [2] is 0.2. Moreover, the Intrinsic activity is 74% in the data set listed under Rattus norvegicus [3] and 77% with CHO-Galpha16 [7]. Besides, the clearance came out at 616 µL/min/mg in the data set with Liver microsomes [4] and 28 µL/min/mg in the data set on Liver microsomes [10]. Besides, the figures for the EC50 in data set [6] and in [11] were 3.9 nM and 6.2 nM, respectively. For the same compound, the concentration at 1 h turned out to be 730 nM in [8] and 180 nM in [9].

On to `COc1cccc(N2CCCC(NC(=O)C3CC3)C2)c1` (racemic), for which the IC50 in [1] and in data set [12] was more than 10000 nM each time. Further, the Ki in data set [1] is 2.7 nM; in data set [12] it was 15 nM. For the same compound, the Intrinsic activity is 99% in the data set filed under Rattus norvegicus [3] and 85% with CHO-Galpha16 [7]. Further, the Ki ratio (MT1/MT2) in data set [15] was 5.6. Besides, the results for the EC50 in [6] and in data set [11] were 9.7 nM and 2.9 nM, respectively.

On to `CCCC(=O)N[C@H]1CCN(c2cccc(OC)c2)C1`, for which the Ki in [16] came to 3.7 nM; in data set [17], 2.6 nM.

Turning to `O=C(N[C@H]1CCCN(c2cccc(OCCO)c2)C1)C1CC1`, the IC50 in data set [1] is 31 nM; in [12], 930 nM. In addition, the Ki was 150 nM in [1] and 610 nM in [12]. The figures for the Intrinsic activity in the data set listed under Rattus norvegicus [3] and in the data set with CHO-Galpha16 [7] were 12% and 3%, respectively. For the same compound, the inhibition with CHO-Galpha16 [13] came out at 94%; in the data set on CHO-Galpha16 [14], 91%. Further, the EC50 in [6] and in data set [11] was more than 10000 nM throughout.

On to `COc1ccc2cccc(CCNC(C)=O)c2c1` [AGOMELATINE], for which the Ki in [1] came to 0.14 nM; in data set [12] it was 1.2 nM. Besides, in [2], the Kp at 1 h amounted to 1.5. The Intrinsic activity in the data set listed under Rattus norvegicus [3] stood at 100%; in the data set with CHO-Galpha16 [7], 94%. Moreover, the clearance was determined as 144 µL/min/mg in the data set with Liver microsomes [4] and 361 µL/min/mg in the data set on Liver microsomes [10]. Also, the EC50 in data set [6] turned out to be 2.1 nM; in data set [11], 1.4 nM. In addition, the results for the concentration at 1 h in data set [8] and in data set [9] were 700 nM and 1030 nM, respectively.

As for `CCC(=O)NCC[C@@H]1CCc2ccc3c(c21)CCO3` [RAMELTEON], the values for the Ki in [1] and in [12] were 0.03 nM and 2 nM, respectively. Further, the Kp at 1 h in data set [2] is 0.7. In addition, the Intrinsic activity in the data set filed under Rattus norvegicus [3] is 95%; in the data set on CHO-Galpha16 [7], 100%. Further, the clearance with Liver microsomes [4] is 60 µL/min/mg; in the data set with Liver microsomes [10] it was 47 µL/min/mg. The EC50 in data set [6] amounted to 3.1 nM; in [11] it was 0.89 nM. The figures for the concentration at 1 h in [8] and in data set [9] were 580 nM and 390 nM, respectively.

As usually defined, the Ki is a measure of affinity in units of concentration, obtained from inhibition or displacement. In general, Kp refers to the ratio of the level in a tissue or fluid to that in plasma or blood. One may read the EC50 as the concentration at which the effect is half-maximal. By IC50 is commonly meant the concentration that inhibits the measured activity by half. A word on the inhibition: it is the drop in the measured response relative to a control, in per cent.
